Consider three molecules from the M2OR odorant receptor database.

Common to all, as to conditions: stereoisomer not certain
In assay [1] the target is T1, OR4S2 (Homo sapiens) (UniProt Q8NH73).
T1 sequence (whole entry): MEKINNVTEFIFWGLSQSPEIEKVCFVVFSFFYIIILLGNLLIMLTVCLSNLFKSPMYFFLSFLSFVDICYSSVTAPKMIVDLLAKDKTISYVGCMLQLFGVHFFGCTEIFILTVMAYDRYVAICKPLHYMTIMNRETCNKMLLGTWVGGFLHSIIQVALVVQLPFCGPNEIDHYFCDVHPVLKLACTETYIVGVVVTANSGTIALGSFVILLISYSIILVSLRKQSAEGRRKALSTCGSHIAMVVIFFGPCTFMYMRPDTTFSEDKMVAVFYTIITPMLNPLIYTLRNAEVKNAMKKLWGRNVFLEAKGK
In outline:
(§1)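 Transient luciferase assays in mammalian cell lines were common, though methods varied by source. The values come from published papers and their supplementary material, with extra details from the original authors when needed. Responsive refers to a measured signal the original authors judged statistically different from baseline, and non-responsive (inactive) to the remainder.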

Assay [2] concerns the target T2, OR4X1 (Homo sapiens) (UniProt Q8NH49).
T2 sequence (whole entry): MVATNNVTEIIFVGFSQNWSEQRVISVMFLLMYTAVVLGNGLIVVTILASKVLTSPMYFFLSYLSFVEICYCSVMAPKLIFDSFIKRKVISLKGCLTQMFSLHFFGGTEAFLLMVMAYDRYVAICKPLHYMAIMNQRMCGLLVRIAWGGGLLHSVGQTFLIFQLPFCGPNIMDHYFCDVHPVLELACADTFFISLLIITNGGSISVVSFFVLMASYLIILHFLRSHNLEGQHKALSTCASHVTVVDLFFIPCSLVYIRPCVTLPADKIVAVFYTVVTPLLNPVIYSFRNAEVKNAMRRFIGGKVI
The procedure, abridged: as §1

For assay [3], the target named is T3, OR4X2 (Homo sapiens) (UniProt Q8NGF9).
T3 sequence (whole entry): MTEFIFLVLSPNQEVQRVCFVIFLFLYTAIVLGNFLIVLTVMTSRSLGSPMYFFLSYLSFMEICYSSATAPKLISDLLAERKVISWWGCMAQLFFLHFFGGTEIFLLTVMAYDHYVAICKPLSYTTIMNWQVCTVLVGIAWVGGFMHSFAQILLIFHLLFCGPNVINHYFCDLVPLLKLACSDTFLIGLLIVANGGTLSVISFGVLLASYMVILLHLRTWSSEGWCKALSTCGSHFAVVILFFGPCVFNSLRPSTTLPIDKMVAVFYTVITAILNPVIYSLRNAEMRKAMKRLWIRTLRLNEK
In outline: as §1

Assay [4] addresses T4, OR51A2 (Homo sapiens) (UniProt Q8NGJ7).
T4 sequence (whole entry): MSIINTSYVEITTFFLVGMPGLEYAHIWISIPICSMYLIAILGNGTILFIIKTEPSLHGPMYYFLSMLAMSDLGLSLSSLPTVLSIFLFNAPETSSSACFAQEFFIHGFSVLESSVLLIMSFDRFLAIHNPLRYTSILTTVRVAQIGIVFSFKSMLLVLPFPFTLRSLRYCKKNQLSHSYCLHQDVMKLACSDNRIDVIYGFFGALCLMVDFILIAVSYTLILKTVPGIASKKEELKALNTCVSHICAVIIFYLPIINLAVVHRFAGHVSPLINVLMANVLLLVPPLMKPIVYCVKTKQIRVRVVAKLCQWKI
In outline: as §1

The target in assay [5] is T5, OR51A4 (Homo sapiens) (UniProt Q8NGJ6).
T5 sequence (whole entry): T4 sequence (whole entry) with G59E, T94I, S97N, S167N, P227L, E235Q, G267R, M288T, K289N, W311R
In outline: as §1

Assay [6] has as its target T6, OR51A7 (Homo sapiens) (UniProt Q8NH64).
T6 sequence (whole entry): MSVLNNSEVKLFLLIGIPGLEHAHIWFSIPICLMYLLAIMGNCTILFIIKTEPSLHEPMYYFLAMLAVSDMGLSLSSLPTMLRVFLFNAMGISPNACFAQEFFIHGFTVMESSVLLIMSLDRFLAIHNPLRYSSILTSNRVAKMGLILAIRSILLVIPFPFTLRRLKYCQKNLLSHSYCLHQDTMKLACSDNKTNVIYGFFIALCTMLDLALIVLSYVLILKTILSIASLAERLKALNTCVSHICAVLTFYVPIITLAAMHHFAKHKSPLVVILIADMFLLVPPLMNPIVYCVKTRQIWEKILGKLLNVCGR
The procedure, abridged:
as §1

The target of assay [7] is T7, OR51B2 (Homo sapiens) (UniProt Q9Y5P1).
T7 sequence (whole entry): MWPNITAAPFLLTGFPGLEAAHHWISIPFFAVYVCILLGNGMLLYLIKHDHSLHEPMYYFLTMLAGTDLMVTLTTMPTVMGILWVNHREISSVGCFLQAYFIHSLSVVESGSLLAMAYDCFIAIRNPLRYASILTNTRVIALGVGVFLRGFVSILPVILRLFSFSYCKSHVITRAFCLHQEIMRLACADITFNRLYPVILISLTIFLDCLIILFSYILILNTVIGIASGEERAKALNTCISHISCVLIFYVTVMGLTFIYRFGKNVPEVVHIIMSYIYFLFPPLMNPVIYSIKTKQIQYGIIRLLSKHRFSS
The procedure, abridged: as §1

In assay [8] the target is T8, OR51B4 (Homo sapiens) (UniProt Q9Y5P0).
T8 sequence (whole entry): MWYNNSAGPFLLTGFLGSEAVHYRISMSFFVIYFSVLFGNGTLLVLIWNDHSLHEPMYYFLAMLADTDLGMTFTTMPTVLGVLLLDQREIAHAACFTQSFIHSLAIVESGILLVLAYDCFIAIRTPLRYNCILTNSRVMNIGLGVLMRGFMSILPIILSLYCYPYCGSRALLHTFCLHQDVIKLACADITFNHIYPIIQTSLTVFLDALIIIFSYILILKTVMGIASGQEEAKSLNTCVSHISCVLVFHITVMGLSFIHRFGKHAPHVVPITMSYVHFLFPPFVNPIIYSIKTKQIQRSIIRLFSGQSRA
The procedure, abridged:
as §1

For assay [9], the target named is T9, OR51B5 (Homo sapiens) (UniProt Q9H339).
T9 sequence (whole entry): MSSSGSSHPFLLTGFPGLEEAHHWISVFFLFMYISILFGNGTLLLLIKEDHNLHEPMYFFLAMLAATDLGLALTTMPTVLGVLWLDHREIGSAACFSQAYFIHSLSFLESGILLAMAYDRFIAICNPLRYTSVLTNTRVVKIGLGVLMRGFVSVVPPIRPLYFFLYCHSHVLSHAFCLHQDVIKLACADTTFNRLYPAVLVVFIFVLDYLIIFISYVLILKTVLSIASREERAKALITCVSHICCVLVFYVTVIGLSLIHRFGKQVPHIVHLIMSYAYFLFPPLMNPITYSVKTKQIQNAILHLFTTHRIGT
The procedure, abridged: as §1

Assay [10] concerns the target T10, OR51B6 (Homo sapiens) (UniProt Q9H340).
T10 sequence (whole entry): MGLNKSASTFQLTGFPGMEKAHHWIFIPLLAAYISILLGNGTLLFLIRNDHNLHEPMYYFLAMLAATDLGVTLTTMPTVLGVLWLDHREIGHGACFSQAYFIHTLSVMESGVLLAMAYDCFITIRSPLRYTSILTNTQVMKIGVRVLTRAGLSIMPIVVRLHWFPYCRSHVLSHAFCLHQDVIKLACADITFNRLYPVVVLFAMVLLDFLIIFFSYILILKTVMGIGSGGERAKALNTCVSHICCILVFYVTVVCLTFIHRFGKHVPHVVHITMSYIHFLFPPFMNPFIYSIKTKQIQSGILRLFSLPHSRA
The procedure, abridged: as §1

The target in assay [11] is T11, OR51D1 (Homo sapiens) (UniProt Q8NGF3).
T11 sequence (whole entry): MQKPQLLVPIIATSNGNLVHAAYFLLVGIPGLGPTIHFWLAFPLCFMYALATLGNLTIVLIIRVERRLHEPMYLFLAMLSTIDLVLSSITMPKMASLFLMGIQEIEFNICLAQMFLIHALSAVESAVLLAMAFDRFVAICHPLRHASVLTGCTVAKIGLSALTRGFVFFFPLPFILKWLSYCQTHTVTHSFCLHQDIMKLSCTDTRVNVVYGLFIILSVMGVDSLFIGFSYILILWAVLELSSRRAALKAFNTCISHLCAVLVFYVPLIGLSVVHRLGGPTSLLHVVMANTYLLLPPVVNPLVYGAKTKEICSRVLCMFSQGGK
In outline:
as §1

In assay [12] the target is T12, OR51E1 (Homo sapiens) (UniProt Q8TCB6).
T12 sequence (whole entry): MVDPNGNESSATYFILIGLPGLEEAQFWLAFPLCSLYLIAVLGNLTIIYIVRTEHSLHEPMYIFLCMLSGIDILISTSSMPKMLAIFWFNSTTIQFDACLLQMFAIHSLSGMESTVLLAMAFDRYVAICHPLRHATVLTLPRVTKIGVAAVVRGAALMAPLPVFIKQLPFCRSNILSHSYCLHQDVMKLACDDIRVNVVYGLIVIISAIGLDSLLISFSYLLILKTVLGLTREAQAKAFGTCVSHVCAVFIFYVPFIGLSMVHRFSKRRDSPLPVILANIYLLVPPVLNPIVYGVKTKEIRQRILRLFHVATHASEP
The procedure, abridged: as §1

The target in assay [13] is T13, OR51E2 (Homo sapiens) (UniProt Q9H255).
T13 sequence (whole entry): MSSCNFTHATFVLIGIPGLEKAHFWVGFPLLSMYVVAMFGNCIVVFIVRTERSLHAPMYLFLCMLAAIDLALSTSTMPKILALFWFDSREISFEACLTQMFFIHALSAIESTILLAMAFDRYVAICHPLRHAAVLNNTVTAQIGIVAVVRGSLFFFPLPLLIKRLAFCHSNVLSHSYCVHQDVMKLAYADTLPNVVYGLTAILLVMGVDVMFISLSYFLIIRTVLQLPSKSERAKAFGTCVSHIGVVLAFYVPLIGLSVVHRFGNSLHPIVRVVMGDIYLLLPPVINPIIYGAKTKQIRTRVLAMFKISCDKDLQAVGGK
In outline:
as §1

For assay [14], the target named is T14, OR51F1 (Homo sapiens) (UniProt A6NGY5).
T14 sequence (whole entry): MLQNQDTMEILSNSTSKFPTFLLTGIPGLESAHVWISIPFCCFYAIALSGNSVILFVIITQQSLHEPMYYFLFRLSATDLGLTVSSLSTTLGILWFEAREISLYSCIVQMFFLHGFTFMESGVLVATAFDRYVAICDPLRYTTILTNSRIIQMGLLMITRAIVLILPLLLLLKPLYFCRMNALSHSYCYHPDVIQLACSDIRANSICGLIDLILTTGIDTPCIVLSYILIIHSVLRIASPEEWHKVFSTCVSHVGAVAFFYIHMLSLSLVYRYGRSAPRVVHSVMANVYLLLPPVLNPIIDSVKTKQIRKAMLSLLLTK
The procedure, abridged:
as §1

Assay [15] addresses T15, OR51F2 (Homo sapiens) (UniProt Q8NH61).
T15 sequence (whole entry): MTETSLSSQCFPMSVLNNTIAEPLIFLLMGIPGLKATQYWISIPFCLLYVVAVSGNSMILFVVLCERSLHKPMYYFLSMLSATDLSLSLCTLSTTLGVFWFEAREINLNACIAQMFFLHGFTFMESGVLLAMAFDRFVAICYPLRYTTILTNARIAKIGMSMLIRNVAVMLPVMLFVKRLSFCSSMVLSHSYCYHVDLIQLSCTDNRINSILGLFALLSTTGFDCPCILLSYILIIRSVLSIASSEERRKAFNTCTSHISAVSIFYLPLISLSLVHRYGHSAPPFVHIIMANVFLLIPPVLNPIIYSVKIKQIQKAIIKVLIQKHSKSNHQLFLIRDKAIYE
The procedure, abridged:
as §1

Assay [16] addresses T16, OR51G1 (Homo sapiens) (UniProt Q8NGK1).
T16 sequence (whole entry): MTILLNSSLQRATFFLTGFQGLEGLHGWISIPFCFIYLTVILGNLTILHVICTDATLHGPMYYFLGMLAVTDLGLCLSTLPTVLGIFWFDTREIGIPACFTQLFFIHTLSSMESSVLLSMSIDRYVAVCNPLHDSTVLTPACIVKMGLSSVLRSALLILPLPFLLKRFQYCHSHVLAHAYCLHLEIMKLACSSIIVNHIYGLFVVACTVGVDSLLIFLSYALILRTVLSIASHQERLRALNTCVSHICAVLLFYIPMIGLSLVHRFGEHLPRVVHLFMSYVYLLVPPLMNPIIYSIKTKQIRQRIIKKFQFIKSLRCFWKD
The procedure, abridged:
as §1

Assay [17] deals with T17, OR51G2 (Homo sapiens) (UniProt Q8NGK0).
T17 sequence (whole entry): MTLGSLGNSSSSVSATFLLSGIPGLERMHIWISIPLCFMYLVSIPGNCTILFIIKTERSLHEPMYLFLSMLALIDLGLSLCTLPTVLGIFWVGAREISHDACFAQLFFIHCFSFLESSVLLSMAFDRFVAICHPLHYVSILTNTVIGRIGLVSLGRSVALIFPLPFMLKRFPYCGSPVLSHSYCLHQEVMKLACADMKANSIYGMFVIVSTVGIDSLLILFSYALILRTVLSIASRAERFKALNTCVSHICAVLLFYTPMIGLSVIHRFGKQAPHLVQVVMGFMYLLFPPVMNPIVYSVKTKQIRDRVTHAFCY
The procedure, abridged: as §1

For assay [18], the target named is T18, OR51I1 (Homo sapiens) (UniProt Q9H343).
T18 sequence (whole entry): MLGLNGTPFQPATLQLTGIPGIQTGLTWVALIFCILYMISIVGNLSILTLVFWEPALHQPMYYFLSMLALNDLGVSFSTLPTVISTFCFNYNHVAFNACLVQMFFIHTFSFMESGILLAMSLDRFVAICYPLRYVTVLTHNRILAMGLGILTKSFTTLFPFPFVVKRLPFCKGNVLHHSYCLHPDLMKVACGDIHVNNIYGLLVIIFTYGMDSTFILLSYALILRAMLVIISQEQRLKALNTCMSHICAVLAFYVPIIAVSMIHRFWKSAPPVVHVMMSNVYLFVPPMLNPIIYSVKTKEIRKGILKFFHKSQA
In outline:
as §1

Substitutions are numbered along the chain they refer to.
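Also: active if original authors judged signal statistically different from baseline.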

Regarding `CCCCCCC=CCCC=O`, the “odorant receptor agonist call” value in assay [1], in [2], in assay [3], in [4], in [5] and in [6] was “inactive” throughout. Moreover, the “odorant receptor agonist call” value in assay [7], in assay [8], in [9], in [10], in [11] and in [12] was “inactive” in each case. Also, the “odorant receptor agonist call” value in assay [13], in [14], in assay [15], in assay [16], in assay [17] and in assay [18] was “inactive” throughout.

`CCCCCCCCC(=O)O`: the “odorant receptor agonist call” value in assay [5] and in [13] was “inactive” each time. In addition, the “odorant receptor agonist call” value in assay [12] is “active”.

In the case of `CCCCCCCCCCCC(=O)OC`, in assay [9], the “odorant receptor agonist call” value was “inactive”.
